Measured values reported in ChEMBL document CHEMBL1765076, “17,20-Lyase inhibitors. Part 3: Design, synthesis, and structure-activity relationships of biphenylylmethylimidazole derivatives as novel 17,20-lyase inhibitors” (Bioorg Med Chem, 2011).
pIC50: −log10 of the molar value.

Assays:
Homo sapiens = species on record: Homo sapiens; test: Ratio of IC50 for human CYP3A4 to IC50 for human 17,20-lyase
Cytochrome P450 3A4 = Cytochrome P450 3A4 (Homo sapiens, UniProt P08684); test: Inhibition of human CYP3A4 after 30 mins; type: ADME
Sequence of Cytochrome P450 3A4 (P08684 whole entry): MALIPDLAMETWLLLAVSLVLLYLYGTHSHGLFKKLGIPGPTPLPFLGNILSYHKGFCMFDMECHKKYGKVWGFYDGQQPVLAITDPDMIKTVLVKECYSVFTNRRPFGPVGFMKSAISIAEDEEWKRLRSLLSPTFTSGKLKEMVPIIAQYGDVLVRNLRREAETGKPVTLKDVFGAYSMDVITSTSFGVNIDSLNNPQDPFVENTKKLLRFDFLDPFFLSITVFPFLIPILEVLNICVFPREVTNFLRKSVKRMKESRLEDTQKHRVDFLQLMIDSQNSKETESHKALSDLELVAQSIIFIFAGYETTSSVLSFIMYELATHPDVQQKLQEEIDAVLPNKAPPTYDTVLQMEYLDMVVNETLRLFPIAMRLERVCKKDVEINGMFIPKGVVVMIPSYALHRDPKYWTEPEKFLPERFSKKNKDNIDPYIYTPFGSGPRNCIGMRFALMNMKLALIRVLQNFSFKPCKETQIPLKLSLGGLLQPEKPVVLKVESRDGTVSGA

[1] = molecular target: T1, Steroid 17-alpha-hydroxylase/17,20 lyase (Homo sapiens, UniProt P05093); test: Inhibition of human 17,20 lyase activity
T1 sequence (P05093 whole entry): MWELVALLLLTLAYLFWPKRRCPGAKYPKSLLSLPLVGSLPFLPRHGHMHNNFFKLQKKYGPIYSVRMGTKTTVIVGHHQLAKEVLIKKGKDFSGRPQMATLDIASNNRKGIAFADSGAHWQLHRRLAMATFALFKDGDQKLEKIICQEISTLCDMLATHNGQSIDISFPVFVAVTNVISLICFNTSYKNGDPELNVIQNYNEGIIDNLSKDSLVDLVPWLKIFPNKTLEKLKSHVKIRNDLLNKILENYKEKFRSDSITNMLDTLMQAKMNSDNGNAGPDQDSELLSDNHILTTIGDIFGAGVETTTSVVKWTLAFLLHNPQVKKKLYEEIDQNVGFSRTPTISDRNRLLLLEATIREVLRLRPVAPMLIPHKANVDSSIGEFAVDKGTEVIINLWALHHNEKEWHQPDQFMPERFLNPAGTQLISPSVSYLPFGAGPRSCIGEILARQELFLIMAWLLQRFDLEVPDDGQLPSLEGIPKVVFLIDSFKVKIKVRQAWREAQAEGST

[2] = molecular target: T2, Steroid 17-alpha-hydroxylase/17,20 lyase (Rattus norvegicus, UniProt P11715); test: Inhibition of 17,20 lyase activity in Sprague-Dawley rat testicular microsomes; design: species or system Testis
T2 sequence (P11715 whole entry): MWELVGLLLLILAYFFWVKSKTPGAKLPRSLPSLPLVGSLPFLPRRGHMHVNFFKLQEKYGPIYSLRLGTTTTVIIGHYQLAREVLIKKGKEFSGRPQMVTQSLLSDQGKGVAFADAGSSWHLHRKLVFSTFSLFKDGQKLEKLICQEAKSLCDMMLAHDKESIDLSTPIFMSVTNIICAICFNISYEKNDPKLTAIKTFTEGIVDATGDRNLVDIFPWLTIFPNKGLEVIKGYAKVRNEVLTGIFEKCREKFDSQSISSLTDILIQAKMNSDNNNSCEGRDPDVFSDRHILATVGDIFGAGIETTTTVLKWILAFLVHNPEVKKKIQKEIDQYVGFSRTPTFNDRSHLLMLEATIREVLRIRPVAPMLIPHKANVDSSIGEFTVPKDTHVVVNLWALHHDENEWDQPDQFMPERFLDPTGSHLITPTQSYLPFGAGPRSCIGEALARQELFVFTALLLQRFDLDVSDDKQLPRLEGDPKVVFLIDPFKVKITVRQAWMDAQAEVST
Procedure, shortened: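 Testicular microsomes came from 13-week-old male SD rats, prepared by homogenisation and centrifugation. Reactions contained 75 mM phosphate (pH 7.4), 7 µg microsomal protein, 10 nM [1,2-3H]-17α-hydroxyprogesterone, 5 mM NADPH and 1–1000 nM compound (final concentrations; DMF stocks diluted in water). Incubation was 15 min at 37 °C, stopped with ethyl acetate. IC50 is the concentration halving product formation.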

Cynomolgus monkey [3] = test: Antiandrogenic activity in cynomolgus monkey assessed as serum testosterone level at 3 mg/kg, po after 2 hrs (reference value: 110 +/- 29%); type: functional, Macaca fascicularis
Cynomolgus monkey [4] = test: Antiandrogenic activity in cynomolgus monkey assessed as serum testosterone level at 3 mg/kg, po after 5 hrs (reference value: 98 +/- 33%); type: functional, Macaca fascicularis
Cynomolgus monkey [5] = test: Antiandrogenic activity in cynomolgus monkey assessed as serum DHEA level at 3 mg/kg, po after 2 hrs (reference value: 116 +/- 95%); type: functional, Macaca fascicularis
Cynomolgus monkey [6] = test: Antiandrogenic activity in cynomolgus monkey assessed as serum DHEA level at 3 mg/kg, po after 5 hrs (reference value: 148 +/- 53%); type: functional, Macaca fascicularis

Ratio IC50 (Homo sapiens)	pIC50 (Cytochrome P450 3A4)	Compound	pIC50 [1]	pIC50 [2]	Activity (Cynomolgus monkey [3])	Activity (Cynomolgus monkey [4])	Activity (Cynomolgus monkey [5])	Activity (Cynomolgus monkey [6])
> 300		CC(=O)Nc1cccc(-c2ccc([C@](O)(c3c[nH]cn3)C(C)C)cc2)n1						
	< 5.00	CC(=O)Nc1cccc(-c2ccc(C(C)(O)c3c[nH]cn3)cc2)c1 (racemic)	7.42	7.21				
49	5.62	CC(C)C(O)(c1cccc(-c2ccc(Cl)cc2)c1)c1c[nH]cn1 (racemic)	7.31	7.72				
		CC(=O)Nc1cccc(-c2ccc(C(O)(c3c[nH]cn3)C(C)C)cc2)c1 (racemic)	7.62	7.77				
	5.26	CC(=O)Nc1cccc(-c2ccc(C(O)(c3c[nH]cn3)C3CC3)cc2)c1 (racemic)	7.35	7.09				
		CC(=O)Nc1cccc(-c2ccc([C@@](O)(c3c[nH]cn3)C(C)C)cc2)c1	6.47	6.11				
> 300	< 5.00	CC[C@](O)(c1ccc(-c2cccc(NC(C)=O)c2)cc1)c1c[nH]cn1	7.66	7.72				
91	5.31	COc1ccc(-c2ccc(C(O)(c3c[nH]cn3)C(C)C)cc2)cc1 (racemic)	7.27	6.92				
	5.28	CC(C)C(O)(c1ccc(-c2ccccn2)cc1)c1c[nH]cn1 (racemic)	6.82	6.68				
111	5.68	CC(C)C(O)(c1cccc(-c2ccc(F)cc2)c1)c1c[nH]cn1 (racemic)	7.72					
	< 5.00	CC[C@@](O)(c1ccc(-c2cccc(NC(C)=O)c2)cc1)c1c[nH]cn1	6.62	6.35				
	< 5.00	CC(=O)Nc1cccc(-c2ccc(C(O)c3cnc[nH]3)cc2)c1 (racemic)	7.11	6.49				
	5.48	CNS(=O)(=O)c1cccc(-c2ccc(C(O)(c3cnc[nH]3)C(C)C)cc2)c1 (racemic)	6.80	7.15				
		CC(=O)Nc1cccc(-c2ccc([C@](O)(c3c[nH]cn3)C(C)C)cc2)c1	7.59	7.85	52%	23%	23%	13%
	> 6.00	COc1ccc2cc(C(O)(c3c[nH]cn3)C(C)C)ccc2c1 (racemic)						
15	5.70	COc1ccc(-c2cccc(C(O)(c3c[nH]cn3)C(C)C)c2)cc1 (racemic)	6.89					
	< 5.00	CCC(O)(c1ccc(-c2cccc(NC(C)=O)c2)cc1)c1c[nH]cn1 (racemic)	7.40	7.60				

Compound	Ratio IC50 (Homo sapiens)	pIC50 (Cytochrome P450 3A4)	pIC50 [1]	pIC50 [2]	Activity (Cynomolgus monkey [3])	Activity (Cynomolgus monkey [4])	Activity (Cynomolgus monkey [5])	Activity (Cynomolgus monkey [6])
CNC(=O)Nc1cccc(-c2ccc(C(O)(c3c[nH]cn3)C(C)C)cc2)c1 (racemic)		5.26	7.68	7.62				
CC(C)C(O)(c1ccc(-c2ccc(Cl)cc2)cc1)c1c[nH]cn1 (racemic)	271	5.12	7.55	7.54				
CC(=O)Nc1cccc(-c2ccc([C@@](O)(c3cnc[nH]3)C(C)C)cc2)n1		< 5.00	7.04	< 6.00				
CNC(=O)c1cccc(-c2ccc(C(O)(c3c[nH]cn3)C(C)C)cc2)c1 (racemic)		5.09	7.36	7.31				
CC(C)C(O)(c1ccc(-c2ccccc2)cc1)c1c[nH]cn1 (racemic)	112	5.43	7.48	7.48				
CC(C)C(O)(c1ccc(-c2ccc(F)cc2)cc1)c1c[nH]cn1 (racemic)	196	5.28	7.57					
CC(=O)Nc1cccc(-c2ccc([C@](O)(c3cnc[nH]3)C(C)C)cc2)n1		< 5.00	7.59	7.48				
CC(=O)Nc1ccc(-c2ccc(C(O)(c3c[nH]cn3)C(C)C)cc2)cc1 (racemic)		6.00	6.92	7.62				
CC(=O)Nc1cccc(-c2ccc(C(O)(c3c[nH]cn3)C(C)C)cc2)n1 (racemic)		< 5.00	7.44	7.28				
